Measurements published in paper PMC10622895 (Proceedings of the National Academy of Sciences of the …, 2023).

Tests used:
[1] = ref [1]; cited from earlier work
BCM3107 TNBC PDX = experiment: Patient-derived xenograft in NSG mice; format: in vivo, mouse; conditions: 5D4 40 mg/kg i.p. twice weekly; talazoparib 0.5 mg/kg daily × 5 per week
BCM2665 PDX = experiment: IHC of cleaved PARP1 in PDX tumors; format: in vivo, mouse
In short: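 Tumors were taken the day after the last dose for cleaved PARP1 IHC. Percent positive cells was scored on twelve 10× images from three xenografts per group.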

[2] = tested on: mouse intestinal epithelium; experiment: IHC of cleaved PARP1 and Ki67 in mouse intestine; format: in vivo; conditions: mice of the BCM2665 experiment
In short: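 NSG mice carried BCM2665 breast cancer PDX. Mice were euthanized the day after the last dose. Intestine was IHC-stained for cleaved PARP1 (10× objective), with percent positive cells determined by image analysis. Ki67 IHC was done on intestinal epithelium (20× objective).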

SMILES: O=C(O)CN(CC(=O)O)Cc1cc2c(cc1O)Oc1cc(O)c(CN(CC(=O)O)CC(=O)O)cc1C21OC(=O)c2ccccc21 [calcein]
- membrane permeability [1]: lacks membrane permeability

SMILES: CNCc1ccc(-c2[nH]c3cc(F)cc4c3c2CCNC4=O)cc1 [rucaparib]
- viability of nontransformed hepatocytes (AML12 mouse hepatocytes): did not elicit any effect

SMILES: Cn1ncnc1[C@H]1c2n[nH]c(=O)c3cc(F)cc(c23)N[C@@H]1c1ccc(F)cc1 [talazoparib]
- tumor response, single agent (BCM3107 TNBC PDX): resistant
- apoptosis in PDX (PARP-1 cleavage, IHC) (BCM2665 PDX): only had mild proapoptotic effect
- apoptosis and Ki67 staining in mouse intestinal epithelium [2]: neither induced apoptosis nor affected Ki67 staining
